Data on 94 compounds can be found in PubChem BioAssay AID1040 (The Scripps Research Institute Molecular Screening Center, 2008).

Several values for one entry are separate records, joined by “and”; a condition that tells them apart may be missing. Equal entries are not always repeated. The whole screen tested about 200,000 compounds, of which about 2,000 (1%) were called active.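 How the source made its calls: active means inhibition above the campaign mean inhibition of all tested compounds plus 3 SD (cut at about 20% in these data); inactive means the rest.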 The full list was thinned out, with actives kept by preference.

Chain of Neuropeptide Y receptor type 1 (Homo sapiens) (P25929 whole entry, looked up): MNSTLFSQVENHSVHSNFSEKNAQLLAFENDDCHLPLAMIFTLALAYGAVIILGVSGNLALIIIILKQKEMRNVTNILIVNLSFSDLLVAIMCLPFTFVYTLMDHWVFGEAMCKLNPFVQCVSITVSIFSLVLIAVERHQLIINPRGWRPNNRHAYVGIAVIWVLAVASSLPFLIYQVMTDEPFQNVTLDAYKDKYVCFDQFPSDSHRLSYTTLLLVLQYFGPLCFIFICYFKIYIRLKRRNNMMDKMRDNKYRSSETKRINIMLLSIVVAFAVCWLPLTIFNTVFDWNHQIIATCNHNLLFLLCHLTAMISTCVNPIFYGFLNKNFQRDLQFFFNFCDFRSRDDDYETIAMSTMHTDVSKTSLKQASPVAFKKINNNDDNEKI

The target of this assay is Neuropeptide Y receptor type 1 (Homo sapiens) (UniProt P25929). Kind of assay: NPY-Y1 receptor antagonists, primary screen, cell-based (AID 1040).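 Further: 0% = DMSO wells given NPY plus isoproterenol and 100% = isoproterenol alone without NPY.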 The following applies: HEK293-CNG Y1 cells, membrane potential fluorescence; at 3.6 µM; stronger effect = higher value; NPY at EC95, then isoproterenol. The procedure, abridged:
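Material: HEK293 cells with Y1 receptor plus CNG channel; times: compound incubation 1 h at room temperature, readout 45 min post-stimulation; signal: fluorescence, membrane potential probe; read-out basis: fluorescence ratio normalized to % inhibition between controls; benchmarks: full-block control isoproterenol-only wells, zero-block control NPY plus isoproterenol wells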
Regarding `CC(=O)c1cc(-c2ccccc2)n(CCC(=O)NC2CCCCCC2)c1C`, the inhibition was 2.33% (inactive).

Take `Cc1cc(N2CCN(C)CC2)nc2ccc(NC(=S)N3CCOCC3)cc12`: the inhibition is 6.76% (inactive).

Turning to `O=C(CC1CCCCC1)NCc1ccc(F)cc1`, the inhibition is -0.26% (inactive). Regarding `CC(=O)OC(C)C[N+](C)(C)C` (centres undefined), the inhibition was 25.2% (active). With `CCCCCCn1c(CN2CCCCC2)nc2c1c(=O)n(C)c(=O)n2C`, the inhibition is 11.1% (inactive). In the case of `Cc1cc(C)c2c(-n3cccc3)c(NC(=O)OCc3ccccc3)sc2n1`, the inhibition is 36.9% (active). To `COC(=O)c1nc2n(n1)C(c1ccc([N+](=O)[O-])cc1)C(C(=O)Nc1ccc(Cl)cc1)=C(C)N2` (centres undefined) belongs -1.89% (inactive); to `COc1ccc(-n2nc3c(c2NC(=O)c2ccc(N4C(=O)CCC4=O)cc2)CSC3)cc1`, 2.78% (inactive).

As to `CCOC(=O)CSc1nc2c(sc(=S)n2CCc2ccccc2)c(=O)n1Cc1ccco1`, the inhibition was 34.8% (active). Regarding `CCCOc1ccc(C(=O)NCCc2ccccc2)cc1`, the inhibition is 4.6% (inactive). Consider `Cc1cccc(N2CCC(NCc3c(C(=O)N4CCCCC4)nc4c(C)cccn34)CC2)c1`, for which the inhibition was 11% (inactive). For `Cc1coc(C)c1C(=O)CC1(O)C(=O)N(C)c2ccc(Cl)cc21` (centres undefined), the inhibition is 1.88% (inactive). `CC(=O)c1nn(-c2cccc(Br)c2)cc1C(=O)c1cccc2ccccc12`: the inhibition was -2.46% (inactive). For `Cc1ccc2nc(-c3ccc(NC(=O)c4cccnc4)cc3)oc2c1`, the inhibition was -0.59% (inactive). Under `CCCCn1c(CN2CCN(CCO)CC2)nc2ccccc21` stands 6.52% (inactive); under `COc1ccc2c(c1)C(C)=CC(C)(C)N2C(=O)Nc1ccccc1`, 13.7% (inactive); under `O=C(NCCCN1CCOCC1)c1ccccc1NS(=O)(=O)c1ccc(F)cc1`, 5.43% (inactive). To `COc1ccccc1CNC(=O)c1cc(=O)c2ccccc2o1` belongs -4.58% (inactive); to `CCOC(=O)c1c(NC(=O)C2CC=CCC2C(=O)O)sc(C)c1CC` (centres undefined), 6.42% (inactive); to `COC(=O)c1c(NC(=O)COC(=O)[C@@H](NS(=O)(=O)c2ccccc2)C(C)C)sc2c1CCC2`, 10.2% (inactive). For `O=C1Nc2cc(Cl)c(Cl)cc2N(O)N1c1ccccc1Cl`, the inhibition was 1.81% (inactive).

Consider `COc1cc(OC)cc(-c2nnc(SCC(=O)Nc3ccc(C(=O)O)cc3)s2)c1`, for which the inhibition is -5.61% (inactive).

Regarding `CC(C)Cn1c(CN(Cc2ccccc2)Cc2ccccc2)nc2c1c(=O)n(C)c(=O)n2C`, the inhibition is 13.4% (inactive). As to `CCCCN(CC)C(=O)c1ccc2c(c1)OCO2`, the inhibition is -2.36% (inactive). For `O=C(O)CSc1nccn1-c1cccc(Cl)c1`, the inhibition is 7.38% (inactive).

Take `Clc1ccccc1-c1cc(COc2ccc3ccccc3c2)no1`: the inhibition is 25.6% (active). Under `O=C(C1CCCN1S(=O)(=O)c1ccc(Br)cc1)N1CCOCC1` (centres undefined) stands -0.15% (inactive); under `O=C(c1cccc(S(=O)(=O)Nc2ccccc2Cl)c1)N1CCN(C(=O)c2ccco2)CC1`, -2.11% (inactive). For `COc1ccc(C(=O)O/N=C(\N)Cc2ccc(Cl)cc2Cl)cc1OC`, the inhibition is -3.58% (inactive). For `COn1c(-c2ccc(Cl)cc2Cl)nc2ncccc21`, the inhibition was 5.03% (inactive).

Take `O=C(COc1cccc(F)c1)Oc1ccc(C(=O)c2ccccc2)cc1`: the inhibition is 2.24% (inactive). For the compound `COc1ccc(-c2oc3ncn(Cc4ccco4)c(=N)c3c2-c2ccc(OC)cc2)cc1`, the inhibition is 31.4% (active).

`CCc1nc(Nc2ccc3nccnc3c2)c2oc3ccccc3c2n1`: the inhibition was -0.08% (inactive).

Turning to `O=C(Cc1cccs1)Nc1cccc(-c2nc3ccccc3[nH]2)c1`, the inhibition is 3.86% (inactive). Take `O=C(COC(=O)c1cnc(Cl)c(Cl)c1)NCc1ccco1`: the inhibition was 1.45% (inactive). On to `COC(=O)c1cc(C(=O)CSc2nc(C)cc(C)n2)ccc1O`, for which the inhibition was -2.7% (inactive). Under `CCCc1[nH]nc2c1C(C1CC=CCC1)C(C#N)=C(N)O2` (centres undefined) stands -5.43% (inactive); under `CN(C)c1ccc(C(CNC(=O)c2ccc(F)cc2)c2c[nH]c3ccccc23)cc1` (centres undefined), -7.11% (inactive). As for `COc1cc(NC(=O)c2cc([N+](=O)[O-])ccc2Br)ccc1NC(=O)c1ccco1`, the inhibition is 30.1% (active). `O=C(NCc1ccco1)c1ccc(NS(=O)(=O)c2cccc([N+](=O)[O-])c2)cc1`: the inhibition was -0.88% (inactive). On to `O=C(/C=C\c1cn(-c2ccccc2)nc1-c1cccs1)N1CCOCC1`, for which the inhibition is 4.67% (inactive). As to `COc1ccccc1NC(=O)CSc1nc2sc(C)c(C)c2c(=O)n1Cc1ccco1`, the inhibition is 9.58% (inactive). For the compound `O=C(Nc1cccc(Cl)c1)Nc1ccccc1NS(=O)(=O)c1cccs1`, the inhibition is -7.2% (inactive).

As for `O=C(CSc1nc2cc3c(cc2c(=O)n1CCC1=CCCCC1)OCO3)NCc1ccco1`, the inhibition is 26.8% (active). As for `Cc1ccc(SCCC(=O)OCC(=O)Nc2ncc(Cl)cc2Cl)cc1`, the inhibition was 20.4% (active). With `Cc1ccc2nc(-c3ccc(NC(=O)CN(C)S(=O)(=O)c4ccccc4)cc3)sc2c1`, the inhibition is -3.73% (inactive).

Take `Cc1nn(CC(=O)Nc2ccc(C#N)cc2)c(C)c1[N+](=O)[O-]`: the inhibition is -0.39% (inactive). Consider `O=c1c2ccccc2c(-c2ccccc2)nn1Cc1ccccc1`, for which the inhibition is 0.35% (inactive).

In the case of `CC(NC(=O)COC(=O)C1CCN(S(=O)(=O)c2ccccc2C(F)(F)F)CC1)c1ccccc1` (centres undefined), the inhibition is -0.58% (inactive). Under `CC(=O)Nc1ccc(NC(=O)C(C)OC(=O)c2ccccc2C(=O)c2ccc(Cl)c([N+](=O)[O-])c2)cc1` (centres undefined) stands 0.15% (inactive); under `Cc1ccc(Cl)cc1N1CCN(C(=O)c2cccc3c(=O)c(C)c(-c4ccccc4)oc23)CC1`, 4.2% (inactive); under `COc1ccc2c(c1)C(C)=CC(C)(C)N2C(=O)CNCc1ccc2c(c1)OCO2`, 27.3% (active). For `Cc1occc1C(=O)N1CCCc2ccccc21`, the inhibition was 1.99% (inactive). Under `CC(NC(=O)COC(=O)c1ccc(Cl)cc1O)c1ccc(F)cc1` (centres undefined) stands -0.49% (inactive); under `CC(Nc1nc(N2CCOCC2)nc2ccccc12)c1ccccc1` (centres undefined), 8.28% (inactive); under `Cc1cc(C)nc(NS(=O)(=O)c2ccc(N/C=C\C(=O)c3cccs3)cc2)n1`, 1.24% (inactive).

On to `CNC(=O)COC(=O)c1cc(-c2ccc(OC)cc2)nc2ccccc12`, for which the inhibition is 3.85% (inactive). Under `OC(COc1cccc(OCC(O)CN2CCCC2)c1)CN1CCCC1` (centres undefined) stands 6.73% (inactive). For the compound `CCCS(=O)(=O)N1CCCC(C(=O)N2CCN(c3ccccc3)CC2)C1` (centres undefined), the inhibition is 0.57% (inactive). In the case of `O=C(C(=O)N1CCc2ccccc2C1)N1CCc2ccccc2C1`, the inhibition was 1.24% (inactive). Consider `COc1cc(OC)c(C(=O)Nc2ccccc2-c2ccccc2)cc1OC`, for which the inhibition is 2.51% (inactive). As to `CC(=O)N1CCN(S(=O)(=O)c2cccc(C(=O)NC3CCC(C)CC3)c2)CC1` (centres undefined), the inhibition was 1.65% (inactive). With `CCn1cc(C(=O)NCc2ccc3c(c2)OCO3)c2cc(OC)c(OC)cc2c1=O`, the inhibition is 1.79% (inactive). `CCCCC(=O)Nc1nc(C)c(-c2csc(Nc3ccc(Cl)cc3)n2)s1`: the inhibition is 4.16% (inactive). Under `Cc1ccc(OCCCn2c(=O)oc3ccccc32)cc1` stands 8.49% (inactive); under `Cc1ccc(C(=O)C[n+]2cc(-c3ccccc3)n3c2CCCCC3)cc1`, 30.8% (active) and 55.8% (active); under `CCC1(CC)NC(=O)N(CC(=O)OCC(=O)NC(=O)c2ccccc2)C1=O`, 1.96% (inactive). For `N=c1c2c(-c3ccccc3)c(-c3ccccc3)n(Cc3ccccc3)c2ncn1CCCO`, the inhibition is 73.2% (active). As to `CSCC[C@H](NC(=O)OC(C)(C)C)C(=O)N/N=C/c1cc2ccc(C)cc2nc1Cl`, the inhibition is -2.75% (inactive). As to `O=C(CSc1nnnn1-c1ccc2c(c1)CCC2)Nc1ccc2c(c1)OCCO2`, the inhibition is 6.81% (inactive). Turning to `O=C(CC1CCCCC1)Nc1c2c(nn1-c1ccc(F)cc1)CS(=O)(=O)C2`, the inhibition was 46.3% (active).

For the compound `Fc1ccccc1Cn1cnc(NC(=S)NCCc2ccccc2)n1`, the inhibition is 0.55% (inactive). For the compound `COC(=O)c1ccc(CSc2ccccc2C)o1`, the inhibition is -3.04% (inactive). For `O=C(O)/C=C/c1cn(Cc2ccccc2)nc1-c1cccs1`, the inhibition is 20.8% (active). In the case of `CCn1c(COc2ccccc2)nnc1SCC(=O)NCc1ccco1`, the inhibition was -4.68% (inactive). On to `CC1(C)C=C2[C@H]3CC[C@@H]4[C@@]5(C)CCC(=O)C(C)(C)[C@@H]5CC[C@@]4(C)[C@]3(C)CC[C@@]2(C(=O)O)CC1`, for which the inhibition was 2.69% (inactive).

Regarding `Cc1ccc(/C=N/NC(=O)COc2ccccc2-c2ccccc2)cc1`, the inhibition is 22.8% (active). In the case of `Nc1nc(SCC(=O)NNc2c(Cl)cc(Cl)cc2Cl)n[nH]1`, the inhibition is 8.35% (inactive). Turning to `Cc1ccc(C(=O)N/C(=C/c2cccs2)C(=O)N2CCCCC2)cc1`, the inhibition is 0.27% (inactive). On to `Cc1ccc(OCC(=O)Nn2cnc3ccccc32)cc1`, for which the inhibition is 8.06% (inactive). Regarding `CC(=O)Nc1cccc(-c2nc3ccccc3s2)c1C`, the inhibition is 3.27% (inactive). Take `O=C(OCc1cc(Cl)ccc1OC(F)F)c1cccnc1`: the inhibition is -0.25% (inactive). Take `c1cncc(-c2nnc3n2C2(CCCCC2)Cc2ccccc2-3)c1`: the inhibition is 1.15% (inactive). In the case of `Cc1ccc2nc(-c3ccccn3)cc(C(=O)Nc3ccc4c(c3)OCO4)c2c1`, the inhibition was 31.6% (active). To `CCOC(=O)/C(=N\Nc1ccccc1Cl)N(C)C1CCS(=O)(=O)C1` (centres undefined) belongs -1.74% (inactive); to `Cc1ccc(-c2cc(C(=O)N3CCc4ccccc4C3)no2)cc1`, 28.6% (active); to `C/C(=C\c1ccccc1)C1NC(=O)c2c(sc3c2CCCC3)N1` (centres undefined), -4.04% (inactive). On to `CC(Oc1ccc2ccccc2c1)C(=O)NNC(=S)NC(=O)c1ccco1` (centres undefined), for which the inhibition is 21.9% (active). Regarding `CCOc1cccc(SCc2noc(C(=O)NC(C)C)c2C(=O)O)c1`, the inhibition was 11% (inactive). `CCC1(CC)Cc2ccccc2-c2nc3ccccc3c(=O)n21`: the inhibition is 12.8% (inactive). In the case of `O=C(NCCc1ccc(F)cc1)c1n[nH]c2ccccc12`, the inhibition was -0.22% (inactive).

In the case of `COC(=O)C1=C(Nc2ccc(C)cc2)C=C(C)C(C(=O)OC)C1c1ccc(F)cc1` (centres undefined), the inhibition is 32.6% (active). Under `CC(=O)Nc1nonc1-c1nc2ccccc2n1Cc1ccccn1` stands 1.23% (inactive); under `COc1cc(CNC2CCCCC2)c(Br)cc1OC1CCCC1`, -5.34% (inactive).
